SMILES strings stand for the structures.

Series [1] can be described thus: Selectivity index, ratio of CC50 for human MT4 cells to EC50 for HIV-2 ROD infected in human MT4 cells. To be noted: read-out: Ratio CC50/EC50. The class given is toxicity, cell-based. In short, it runs like this:
(§1)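 MT-4 cells are seeded at 6 × 10⁵ cells/mL. Serial fivefold compound dilutions go into two triplicate series, one mock-infected and one virus-infected. After 5 days, viability is read by MTT reduction to formazan, with absorbance at 540 and 690 nm. EC50 comes from infected wells and CC50 from mock-infected wells. SI = CC50/EC50.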

Series [2] is described as follows: Selectivity index, ratio of CC50 for human MT4 cells to EC50 for wild type HIV-1 3B infected in human MT4 cells. The class given is toxicity, cell-based. The settings on record: read-out: Ratio CC50/EC50. In short, it runs like this:
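HIV-1 IIIB is added at 100–300 CCID50 per well to MT-4 cells seeded at 6 × 10⁵ cells/mL. Fivefold serial compound dilutions are run in triplicate, with a parallel mock-infected series for cytotoxicity. MTT viability is read at 540 and 690 nm after 5 days. SI = CC50 (mock-infected) / EC50 (infected).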

The nature of series [3]: Selectivity index, ratio of CC50 for human MT4 cells to EC50 for HIV-1 RES056 harboring reverse transcriptase K103N/Y181C double mutant infected in human MT4 cells. The settings on record: read-out: Ratio CC50/EC50. The class given is toxicity, cell-based. In short, it runs like this:
as §1

A short description of series [4]: Cytotoxicity against human MT4 cells assessed as growth inhibition after 5 days by MTT assay. The class given is cell-based. The method, boiled down: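 Mock-infected MT-4 cells (6 × 10⁵ cells/mL) were run in parallel triplicate wells with serial fivefold compound dilutions added from 10× stocks and culture medium instead of virus. Viability was measured by MTT at day 5, reading absorbance at 540 and 690 nm.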

Series [5] relates to Human immunodeficiency virus 2. Description: Antiviral activity against HIV-2 ROD infected in human MT4 cells assessed as protection against virus-induced cytopathogenicity after 5 days by MTT assay. The class given is functional, organism-based. The settings on record: Human immunodeficiency virus 2, ISOLATE ROD, MT4, 120 h. The method, boiled down: (§2)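 Compounds added at the start as 10× stocks to triplicate wells, then serially diluted fivefold. Virus stock at […] CCID50 was added to MT-4 cells resuspended at 6 × 10⁵ cells/mL. Viability was read by MTT reduction to formazan five days post-infection, with absorbance measured at 540 and 690 nm. EC50 is the concentration protecting against virus-induced cytopathicity.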
(In general: Protection from cytopathic effect is a common read-out in antiviral testing.)

Series [6] concerns Human immunodeficiency virus 1. Briefly: Antiviral activity against HIV-1 RES056 harboring reverse transcriptase K103N/Y181C double mutant infected in human MT4 cells assessed as protection against virus-induced cytopathogenicity after 5 days by MTT assay. To be noted: Human immunodeficiency virus 1, RES056, MT4, 120 h. The format is functional, organism-based. The method, boiled down:
as §1

Series [7] has as its system Human immunodeficiency virus 1. Description: Antiviral activity against wild type HIV-1 3B infected in human MT4 cells assessed as protection against virus-induced cytopathogenicity after 5 days by MTT assay. The class given is functional, organism-based. To be noted: Human immunodeficiency virus 1, 3B, MT4, 120 h. The method, boiled down:
as §2

Series [8] deals with Human immunodeficiency virus type 1 reverse transcriptase (Human immunodeficiency virus 1, UniProt Q72547). Briefly: Inhibition of wild type HIV-1 reverse transcriptase using […] as template/primer assessed as inhibition of biotin-dUTP incorporation after 1 hr by microtiter plate ELISA reader analysis.

Turning to `N#Cc1ccc(Nc2cc(Nc3c(F)cc(Br)cc3Br)c([N+](=O)[O-])cn2)cc1`, the selectivity ratio is under 1 in series [1], 49 in series [2] and under 1 in series [3]. Also, the CC50 at 120 h in series [4] stood at 149 µM. Also, the EC50 is over 149 µM in series [5], over 149 µM in series [6] and 3.05 µM in series [7].
Consider `N#Cc1ccc(Nc2cc(Oc3c(F)cc(F)cc3F)c([N+](=O)[O-])cn2)cc1`, for which the selectivity ratio in series [1] was under 1; in series [2], 5; in series [3] it was under 1. Further, in series [4], the CC50 at 120 h came to 3.54 µM. The EC50 is over 3.54 µM in series [5], over 3.54 µM in series [6] and 0.72 µM in series [7].
As for `Cc1cc(Br)c(Nc2cc(Nc3ccc(C#N)cc3)ncc2[N+](=O)[O-])c(Br)c1`, the selectivity ratio in series [1] is under 1; in series [2], 43; in series [3], under 1. In series [4], the CC50 at 120 h is 167 µM. Also, the values for the EC50 in series [5], in series [6] and in series [7] were over 167 µM, over 167 µM and 3.85 µM, respectively.
Regarding `Cc1cc(Br)c(Oc2cc(Nc3ccc(C#N)cc3)ncc2[N+](=O)[O-])c(Br)c1`, in series [8], the IC50 is 10.4 µM. Moreover, the selectivity ratio in series [1] is under 1; in series [2], 691; in series [3], under 1. Besides, the CC50 at 120 h in series [4] was 23.6 µM. Moreover, the EC50 in series [5] is over 23.6 µM; in series [6], over 23.6 µM; in series [7], 0.034 µM.
As for `CC(C)Nc1cccnc1N1CCN(C(=O)c2cc3cc(NS(C)(=O)=O)ccc3[nH]2)CC1` [DELAVIRDINE], the selectivity ratio in series [2] is over 71; in series [3], under 1. The 50% cytotoxic concentration (CC50) at 120 h in series [4] is over 36.2 µM. Besides, the EC50 in series [6] is over 36.2 µM; in series [7] it was 0.51 µM.
Take `N#Cc1ccc(Nc2cc(Oc3c(Cl)cc(Cl)cc3Cl)c([N+](=O)[O-])cn2)cc1`: the values for the selectivity ratio in series [1], in series [2] and in series [3] were under 1, 97 and under 1, respectively. In series [4], the CC50 at 120 h came to 16.2 µM. For the same compound, the figures for the EC50 in series [5], in series [6] and in series [7] were over 16.2 µM, over 16.2 µM and 0.17 µM, respectively.
Turning to `N#Cc1ccc(Nc2cc(Oc3c(Br)cc(Br)cc3Br)c([N+](=O)[O-])cn2)cc1`, the selectivity ratio in series [1] was under 1; in series [2], 65; in series [3], under 1. In series [4], the CC50 at 120 h came to 7.49 µM. Also, the values for the EC50 in series [5], in series [6] and in series [7] were over 7.49 µM, over 7.49 µM and 0.11 µM, respectively.
As to `Cc1cc(C)c(Nc2cc(Nc3ccc(C#N)cc3)ncc2[N+](=O)[O-])c(C)c1`, the selectivity ratio in series [1] was under 1; in series [2], 9; in series [3], under 1. Also, the CC50 at 120 h in series [4] worked out at 262 µM. The EC50 in series [5] is over 262 µM; in series [6] it was over 262 µM; in series [7] it was 30.2 µM.
As for `Cc1cc(C)c(Oc2cc(Nc3ccc(C#N)cc3)ncc2[N+](=O)[O-])c(C)c1`, the IC50 in series [8] was 6.9 µM. Also, the selectivity ratio in series [1] was under 1; in series [2] it was 1250; in series [3], under 1. For the same compound, the CC50 at 120 h in series [4] stood at 69.9 µM. The figures for the EC50 in series [5], in series [6] and in series [7] were over 69.9 µM, over 69.9 µM and 0.056 µM, respectively.
In the case of `Cc1ccnc2c1NC(=O)c1cccnc1N2C1CC1` [NEVIRAPINE], the CC50 at 120 h in series [4] is over 15 µM. Further, the EC50 in series [6] was 4.09 µM.
Turning to `Cc1cccc(C)c1Nc1cc(Nc2ccc(C#N)cc2)ncc1[N+](=O)[O-]`, the selectivity ratio in series [1], in series [2] and in series [3] was under 1 in each case. Besides, the CC50 at 120 h in series [4] came to 12.8 µM. The EC50 in series [5], in series [6] and in series [7] was over 12.8 µM in each case.
Consider `Cc1cc(Br)cc(C)c1Oc1cc(Nc2ccc(C#N)cc2)ncc1[N+](=O)[O-]`, for which the selectivity ratio in series [1] is under 1; in series [2], 45; in series [3], under 1. Moreover, in series [4], the CC50 at 120 h amounted to 12.3 µM. Also, the EC50 is over 12.3 µM in series [5], over 12.3 µM in series [6] and 0.27 µM in series [7].
As to `N#Cc1ccc(Nc2cc(Oc3c(Cl)cc([N+](=O)[O-])cc3Cl)c([N+](=O)[O-])cn2)cc1`, the selectivity ratio in series [1] is under 1; in series [2], 2; in series [3], under 1. The CC50 at 120 h in series [4] was determined as 26.5 µM. For the same compound, the results for the EC50 in series [5], in series [6] and in series [7] were over 26.5 µM, over 26.5 µM and 16.8 µM, respectively.
As for `O=C1Nc2ccc(Cl)cc2[C@@](C#CC2CC2)(C(F)(F)F)O1` [EFAVIRENZ], the figures for the selectivity ratio in series [2] and in series [3] were over 1110 and over 21, respectively. Further, the CC50 at 120 h in series [4] was over 6.34 µM. The results for the EC50 in series [6] and in series [7] were 0.32 µM and 0.0057 µM, respectively.
Consider `N#Cc1ccc(Nc2cc(Oc3c(Cl)cccc3Cl)c([N+](=O)[O-])cn2)cc1`, for which the results for the selectivity ratio in series [1], in series [2] and in series [3] were under 1, 44 and under 1, respectively. For the same compound, in series [4], the CC50 at 120 h amounted to 27.7 µM. Besides, the EC50 in series [5] is over 27.7 µM; in series [6] it was over 27.7 µM; in series [7], 0.62 µM.
Turning to `Cc1ccc(Nc2cc(Oc3c(C)cc(C#N)cc3C)c([N+](=O)[O-])cn2)cc1`, the selectivity ratio in series [1], in series [2] and in series [3] was under 1 each time. Also, the CC50 at 120 h in series [4] came to 207 µM. The EC50 in series [5], in series [6] and in series [7] was over 207 µM throughout.
On to `COc1cccc(OC)c1Oc1cc(Nc2ccc(C#N)cc2)ncc1[N+](=O)[O-]`, for which the selectivity ratio in series [1] is under 1; in series [2], 74; in series [3], under 1. Besides, the CC50 at 120 h in series [4] was found to be 319 µM. Besides, the values for the EC50 in series [5], in series [6] and in series [7] were over 319 µM, over 319 µM and 4.28 µM, respectively.
With `Cc1cc(C#N)cc(C)c1Oc1cc(Nc2ccc([N+](=O)[O-])cc2)ncc1[N+](=O)[O-]`, the results for the selectivity ratio in series [1], in series [2] and in series [3] were under 1, 200 and under 1, respectively. In addition, the CC50 at 120 h in series [4] was 141 µM. Besides, the values for the EC50 in series [5], in series [6] and in series [7] were over 141 µM, over 141 µM and 0.72 µM, respectively.
On to `Cc1cc(C#N)cc(C)c1Oc1cc(Nc2ccc(C#N)cc2)ncc1[N+](=O)[O-]`, for which, in series [8], the IC50 amounted to 8.5 µM. The selectivity ratio in series [1] is under 1; in series [2] it was 339; in series [3], under 1. In addition, the CC50 at 120 h in series [4] is 36.1 µM. Besides, the EC50 in series [5] is over 36.1 µM; in series [6], over 36.1 µM; in series [7], 0.11 µM.
As to `Cc1cc(Cl)cc(C)c1Oc1cc(Nc2ccc(C#N)cc2)ncc1[N+](=O)[O-]`, the selectivity ratio was under 1 in series [1], 70 in series [2] and under 1 in series [3]. For the same compound, the CC50 at 120 h in series [4] was found to be 11.1 µM. The figures for the EC50 in series [5], in series [6] and in series [7] were over 11.1 µM, over 11.1 µM and 0.16 µM, respectively.
On to `Cc1cn([C@H]2C[C@H](N=[N+]=[N-])[C@@H](CO)O2)c(=O)[nH]c1=O` [ZIDOVUDINE], for which the selectivity ratio in series [1] is over 7720; in series [2], over 12500; in series [3], over 5960. The CC50 at 120 h in series [4] was over 93.5 µM. The EC50 in series [5] was 0.012 µM; in series [6], 0.016 µM.
Turning to `Cc1cccc(C)c1Oc1cc(Nc2ccc(C#N)cc2)ncc1[N+](=O)[O-]`, the selectivity ratio was under 1 in series [1], 214 in series [2] and under 1 in series [3]. Also, the CC50 at 120 h in series [4] was determined as 126 µM. Also, the figures for the EC50 in series [5], in series [6] and in series [7] were over 126 µM, over 126 µM and 0.58 µM, respectively.

One may read the CC50 as the concentration at which the toxic effect on the cells reaches its halfway point. For orientation: EC50 means the concentration that produces a half-maximal response. For orientation: IC50 means the concentration needed to halve the response being measured.

The values above are taken from ChEMBL document CHEMBL3124921, “Discovery of nitropyridine derivatives as potent HIV-1 non-nucleoside reverse transcriptase inhibitors via a structure-based core refining approach” (Eur J Med Chem, 2014).
